Legend:
LNCaP [1] = assay: Cytotoxicity against human LNCaP cells after 5 days by MTT assay; assay type: functional; details: 120 h
Outline: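 LNCaP cells (RPMI 1640, 10% FBS, 1% penicillin/streptomycin, 37 °C, 5% CO2) seeded at 2 × 10^4 cells/well, left to adhere 24 h, then exposed to compounds in DMSO for five days, with compound and medium renewed on day 3. MTT (0.5 mg/mL) added for 2 h, formazan dissolved in DMSO, absorbance read at 560 nm. Triplicate wells, three independent experiments. GI50 from nonlinear regression.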

PC-3 = assay: Cytotoxicity against human PC3 cells after 5 days by MTT assay; assay type: functional; details: PC-3, 120 h
Outline: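 Growth inhibition by MTT assay with absorbance read at 560 nm. Values are means of three independent experiments.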

[2] = target: T1, Androgen receptor (Homo sapiens) (UniProt P10275); assay: Displacement of [3H]R1881 from wild type androgen receptor expressed in human PC3 cells at 20 uM; assay type: cell-based; details: PC-3
T1 sequence (whole entry): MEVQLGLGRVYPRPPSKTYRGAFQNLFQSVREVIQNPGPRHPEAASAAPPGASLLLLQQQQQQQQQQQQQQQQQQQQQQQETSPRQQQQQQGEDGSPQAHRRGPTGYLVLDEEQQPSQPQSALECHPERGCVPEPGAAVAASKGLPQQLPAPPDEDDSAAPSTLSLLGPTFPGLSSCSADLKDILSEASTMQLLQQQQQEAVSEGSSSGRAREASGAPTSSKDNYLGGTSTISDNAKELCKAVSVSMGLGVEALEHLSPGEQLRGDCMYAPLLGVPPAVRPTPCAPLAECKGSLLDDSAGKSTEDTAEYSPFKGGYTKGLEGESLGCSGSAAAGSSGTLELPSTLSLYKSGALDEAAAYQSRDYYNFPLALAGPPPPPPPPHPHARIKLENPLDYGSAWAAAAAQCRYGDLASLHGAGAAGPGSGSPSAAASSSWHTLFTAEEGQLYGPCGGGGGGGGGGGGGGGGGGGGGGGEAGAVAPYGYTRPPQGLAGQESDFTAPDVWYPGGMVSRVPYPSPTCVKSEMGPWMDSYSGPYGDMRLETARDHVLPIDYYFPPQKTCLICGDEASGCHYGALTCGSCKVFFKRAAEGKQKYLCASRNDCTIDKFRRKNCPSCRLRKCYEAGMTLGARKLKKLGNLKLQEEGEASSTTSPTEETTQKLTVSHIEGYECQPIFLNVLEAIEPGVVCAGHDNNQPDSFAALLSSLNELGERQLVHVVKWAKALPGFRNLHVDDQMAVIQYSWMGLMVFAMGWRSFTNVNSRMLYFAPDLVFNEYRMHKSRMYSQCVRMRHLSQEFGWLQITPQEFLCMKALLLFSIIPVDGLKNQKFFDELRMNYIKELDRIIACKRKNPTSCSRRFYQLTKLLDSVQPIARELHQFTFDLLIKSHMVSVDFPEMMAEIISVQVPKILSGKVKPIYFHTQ

[3] = target: T1, Androgen receptor (Homo sapiens); assay: Activity at androgen receptor expressed in human LNCaP cells assessed as decrease in dihydrotestosterone-stimulated transcriptional activity at 10 uM after 18 hrs by luciferase reporter gene assay; assay type: cell-based; design: scale not given: the % may be the effect or the level left
Outline: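 LNCaP cells transiently transfected with the probasin-driven ARR2-Luc reporter, held in steroid-free medium, then given vehicle or compound with or without 5 nM DHT for 18 h before luciferase read-out. Mean of three independent experiments.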

[4] = target: T1, Androgen receptor (Homo sapiens); assay: Displacement of [3H]R1881 from wild type androgen receptor expressed in human PC3 cells; assay type: cell-based; details: PC-3
[5] = target: T1, Androgen receptor (Homo sapiens); assay: Displacement of [3H]R1881 from mutated androgen receptor expressed in human LNCaP cells; assay type: cell-based
LNCaP [6] = assay: Down regulation of androgen receptor expression in human LNCaP cells by Western blot analysis; assay type: functional, cell-based
Outline: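 LNCaP cells cultured in T25 flasks and treated with compounds. Lysates made in 0.1 M Tris, 0.5% Triton X-100 and protease inhibitor, protein measured by Bradford assay, then run on 10% SDS-PAGE. AR detected with monoclonal AR441 (1:500) and HRP anti-mouse secondary (1:2000) by ECL. Signal normalized to β-actin.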

[7] = target: T1, Androgen receptor (Homo sapiens); assay: Displacement of [3H]R1881 from wild type androgen receptor expressed in human PC3 cells at 10 uM; assay type: cell-based; details: PC-3

Compound	GI50 (LNCaP [1])	GI50 (PC-3)	other results
Cc1ccc(NS(=O)(=O)c2ccccc2)cc1	21.3 µM	13.8 µM	
Cc1ccc(C#N)c(NS(=O)(=O)c2ccc(F)cc2)c1	30.2 µM	> 100 µM	
Cc1ccc(NC(=O)c2ccc(C)cc2)cc1	55 µM	26.9 µM	
Cc1ccc(NCc2ccccc2)cc1 [N-BENZYL-4-METHYLANILINE]	> 100 µM	52.4 µM	
Cc1ccc(NS(=O)(=O)c2ccc(C)cc2)cc1	0.00145 µM	30.2 µM	Activity [2]: 80%; Activity [3]: 80%; Activity [4]: Dose-dependent effect; Activity [5]: Dose-dependent effect; EC50 (LNCaP [6]): 150 µM; Activity [7]: 65%
Cc1ccc(NS(=O)(=O)c2ccccc2)c(C(=O)O)c1	0.0182 µM		
O=S(=O)(Nc1ccccc1)c1ccccc1 [PHENYL(PHENYLSULFONYL)AMINE]		> 100 µM	
Cc1ccc(NS(=O)(=O)c2ccc(F)cc2)c([N+](=O)[O-])c1	0.00234 µM	0.85 µM	Activity [3]: 50%; Activity [4]: Dose-dependent effect; Activity [5]: Dose-dependent effect
O=[N+]([O-])c1ccccc1NS(=O)(=O)c1ccccc1	0.0148 µM	22.9 µM	
Cc1ccc(NS(=O)(=O)c2ccc(F)cc2)c(C(=O)O)c1	10.7 µM	> 100 µM	
Cc1ccc(NS(=O)(=O)c2ccccc2)c([N+](=O)[O-])c1	0.00295 µM	60.2 µM	
Cc1ccc(S(=O)(=O)Nc2ccccc2[N+](=O)[O-])cc1	0.083 µM	50.1 µM	EC50 (LNCaP [6]): > 150 µM
Cc1ccc(S(=O)(=O)Nc2ccccc2)cc1	24 µM	38.9 µM	
Cc1ccc(S(=O)(=O)Nc2ccc(C)cc2[N+](=O)[O-])cc1	39.8 µM	43.7 µM	
Cc1ccc(-c2nnn[nH]2)c(NS(=O)(=O)c2ccc(F)cc2)c1	> 100 µM	> 100 µM	
Cc1ccc(N(C)S(=O)(=O)c2ccc(C)cc2)cc1	89.2 µM	44.7 µM	
Cc1ccc(CNc2ccc(C)cc2)cc1	19.1 µM	29.5 µM	
